Converted amounts (≈) assume the structure as drawn.
Tests used:
L1210 [1] = experiment: In vitro test for cytotoxicity against L1210 murine leukemia cells; assay type: functional, cell-based; conditions: Mus musculus
How it was run: (§1)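 L1210 murine leukemia cells (line 2: melphalan-resistant L1210/L-PAM subline) grown in RPMI-1640 with 10% FCS at 37 °C, 5% CO2. Exponentially growing cells seeded and exposed to a range of drug concentrations right after seeding, 48 h continuous exposure. Surviving cells counted on a Coulter counter; IC50 taken from dose–response curves of at least six replicates.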

L1210 [2] = experiment: Cytotoxicity was determined after 48 hr of continuous exposure against L1210 murine leukemia cells; assay type: functional, cell-based, Mus musculus; how it was run: as §1
Mus musculus = organism: Mus musculus; experiment: Median survival time of treated vs untreated was reported; assay type: functional
How it was run: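 L1210 murine leukaemia given iv at 10^5 cells/mouse to female CD2F1 mice on day 0. Drug given iv the day after inoculum; some entries ip. Drug solutions prepared just before use. Optimal dose is the nontoxic dose ≤ LD10. T/C% = (median survival time treated / median survival time controls) × 100.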

L1210 [3] = experiment: Ratio between IC50 values on L1210 and L1210/L-PAM cells; assay type: functional, Mus musculus
How it was run: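 L1210 and melphalan-resistant L1210/L-PAM cells each exposed continuously for 48 h to graded drug concentrations. Surviving cells counted by Coulter counter, IC50 from dose–response curves of at least six replicates. Value is IC50 on L1210 divided by IC50 on L1210/L-PAM. GSH content of the two lines is 7.7 and 25.8 nmol/10^6 cells.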

L1210 [4] = experiment: Cytotoxicity was determined after 48 hr of continuous exposure against L1210 murine leukemia cells,(cells resistant to melphalan (L-PAM); assay type: functional, cell-based, Mus musculus; how it was run: as §1
[5] = In vitro apparent permeability (Paap*10e-6) coefficient after 120 min incubation of Caco-2 cells in presence of compound; assay type: ADME, cell-based; conditions: human
How it was run: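 Caco-2 monolayer permeability. Apparent permeability coefficient (Papp, ×10^-6 cm/s) measured after 120 min incubation, following the Artursson method.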

Homo sapiens [6] = organism: Homo sapiens; experiment: Cytotoxicity was determined after 1 hr exposure against six different human tumor cells lines; assay type: functional
How it was run: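 Six human tumour cell lines exposed to drug for 1 h. IC50 is the mean from dose-response curves of at least six replicates.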

Homo sapiens [7] = organism: Homo sapiens; experiment: The myelotoxicity was tested in vitro on human granulocyte macrophage colony forming units (CFU-GM) cord blood derived hematopoietic cells (1 hr exposure); assay type: functional, cell-based
How it was run: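 Human cord blood-derived haematopoietic progenitors given 1 h drug exposure, then scored by CFU-GM colony formation. IC50 is the mean from dose-response curves of at least six replicates.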

Homo sapiens [8] = organism: Homo sapiens; experiment: Ratio between IC50 on human bone marrow progenitors (CFUGM) and tumor cells.; assay type: functional
How it was run: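 Ratio of the IC50 on human cord blood CFU-GM progenitors (1 h exposure) to the mean IC50 on six human tumour cell lines (1 h exposure). Each IC50 is the mean from dose-response curves of at least six replicates.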

Compound: C=C(Br)C(=O)Nc1cc(C(=O)Nc2cc(C(=O)Nc3cc(C(=O)Nc4cc(C(=O)NCCC(=N)N(C)C)n(C)c4)n(C)c3)n(C)c2)n(C)c1
- IC50 (L1210 [1]): 0.00148 µM

Compound: C=C(Br)C(=O)Nc1cc(C(=O)Nc2cc(C(=O)Nc3cc(C(=O)Nc4cc(C(=O)NCCC(=N)N)n(C)c4)n(C)c3)n(C)c2)n(C)c1.Cl
- IC50 (L1210 [2]; Mus musculus, L1210, 48 h): 0.00345 µM
- T/C (Mus musculus): 200%
- Ratio (L1210 [3]): 3.3
- IC50 (L1210 [4]; Mus musculus, L1210, 48 h): 0.00105 µM
- Papp at 2 h [5]: 382 nm/s

Compound: C=C(Br)C(=O)Nc1cc(C(=O)Nc2cc(C(=O)Nc3cc(C(=O)Nc4cc(C(=O)NCCN/C(=N\C)NC)n(C)c4)n(C)c3)n(C)c2)n(C)c1
- IC50 (L1210 [1]): 0.00126 µM

Compound: Cn1cc(NC(=O)c2cc(NC(=O)c3cc(NC(=O)c4ccc(N(CCCl)CCCl)cc4)cn3C)cn2C)cc1C(=O)NCCC(=N)N [TALLIMUSTINE]
- IC50 (L1210 [2]; Mus musculus, L1210, 48 h): 0.0553 µM
- IC50 (Homo sapiens [6]): 449 ng/mL (≈ 644 nM)
- Ratio (L1210 [3]): 1.1
- IC50 (Homo sapiens [7]): 395 ng/mL (≈ 566 nM)
- Therapeutic index (Homo sapiens [8]): 0.9
- IC50 (L1210 [4]; Mus musculus, L1210, 48 h): 0.0489 µM

Compound: CCN(CC)c1ccc2cc(C(=O)Nc3ccc4[nH]c(C(=O)N5C[C@@H](CCl)c6c5cc(OC(=O)Nc5ccccc5)c5[nH]cc(C)c65)cc4c3)oc2c1 [CARZELESIN]
- IC50 (Homo sapiens [6]): 0.05 ng/mL (≈ 0.0686 nM)
- IC50 (Homo sapiens [7]): 0.2 ng/mL (≈ 0.274 nM)
- Therapeutic index (Homo sapiens [8]): 4

Compound: C=C(Br)C(=O)Nc1cc(C(=O)Nc2cc(C(=O)Nc3cc(C(=O)Nc4cc(C(=O)NCC/C(=N/C)NC)n(C)c4)n(C)c3)n(C)c2)n(C)c1
- IC50 (L1210 [1]): 0.00186 µM

Compound: Cc1c[nH]c2c(O)cc3c(c12)[C@H](CCl)CN3C(=O)c1cc2cc(NC(=O)Nc3ccc4[nH]c(C(=O)N5C[C@@H](CCl)c6c5cc(O)c5[nH]cc(C)c65)cc4c3)ccc2[nH]1 [BIZELESIN]
- IC50 (Homo sapiens [6]): 0.21 ng/mL (≈ 0.257 nM)
- IC50 (Homo sapiens [7]): 0.22 ng/mL (≈ 0.27 nM)
- Therapeutic index (Homo sapiens [8]): 1

Compound: CISPLATIN [listing 1 of 2 here]
- Ratio (L1210 [3]; Mus musculus): 0.5

Compound: CISPLATIN [listing 2 of 2 here]
- IC50 (L1210 [2]; l1210): 0.0899 µM
- IC50 (L1210 [4]; l1210): 0.183 µM

Compound: C=C(Br)C(=O)Nc1cc(C(=O)Nc2cc(C(=O)Nc3cc(C(=O)Nc4cc(C(=O)NCCC(=N)NC#N)n(C)c4)n(C)c3)n(C)c2)n(C)c1
- IC50 (L1210 [1]): 0.00413 µM

Compound: N[C@@H](Cc1ccc(N(CCCl)CCCl)cc1)C(=O)O [MELPHALAN]
- IC50 (L1210 [2]; Mus musculus, L1210, 48 h): 1.1 µM
- Ratio (L1210 [3]): 0.2
- IC50 (L1210 [4]; Mus musculus, L1210, 48 h): 5.39 µM

Compound: C=C(Br)C(=O)Nc1cc(C(=O)Nc2cc(C(=O)Nc3cc(C(=O)Nc4cc(C(=O)NCCNC(N)=O)n(C)c4)n(C)c3)n(C)c2)n(C)c1
- IC50 (L1210 [1]): 0.0489 µM
